Measurements from ChEMBL document CHEMBL1138043, “Exploration of orally available calpain inhibitors 2: peptidyl hemiacetal derivatives” (J Med Chem, 2006).
≈ marks a conversion by molar mass, not a printed value. Calls of active or inactive are those of the source. The rule behind the calls is not given here.

Key:
[1] = AUC (0-infinity) in Sprague-Dawley rat at 10 mg/kg, po; type: ADME, organism-based; parameters: time infinity, dose 10 mg/kg, route oral; conditions: plasma
Procedure, shortened: (§1)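 Male Sprague-Dawley rats (200-250 g), single dose. Oral dosing as a suspension in 0.5% carboxymethyl cellulose; iv dosing at 10 mg/mL in 60% poly(ethylene glycol)/40% water. Plasma was taken from abdominal aorta blood under isoflurane at 0.1 (iv only), 0.25, 0.5, 1, 2, 4 and 8 h, with n = 4 or 5 per time point. Samples underwent solid-phase extraction and LC-MS/MS (MRM). Values are mean ± SD.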

[2] = Terminal half life in Sprague-Dawley rat at 3 mg/kg, iv; type: ADME, organism-based; parameters: dose 3 mg/kg, route intravenous; conditions: in vivo; procedure, shortened: as §1
[3] = Volume of distribution in Sprague-Dawley rat at 3 mg/kg, iv; type: ADME, organism-based; parameters: dose 3 mg/kg, route intravenous; conditions: in vivo, read-out: Vdss; procedure, shortened: as §1
Rattus norvegicus [4] = test: Neuroprotective activity in Sprague-Dawley rat ischemia-reperfusion model measured as cell density in retinal ganglion cell layer at 100 mg/kg, po relative to control; type: functional
Procedure, shortened: (§2)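 Male Sprague-Dawley rats (150-250 g) received oral doses as a suspension in 0.5% CMC, 15 min before ischemia and again after reperfusion. Controls received vehicle. HE-stained nuclei in the ganglion cell layer 1-2 mm from the optic disk were counted over a 250 µm width at three sites. Comparison by Student t-test.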

[5] = Oral bioavailability in Sprague-Dawley rat; type: ADME, organism-based; conditions: in vivo; procedure, shortened: as §1
[6] = AUC (0-infinity) in Sprague-Dawley rat at 3 mg/kg, iv; type: ADME, organism-based; parameters: time infinity, dose 3 mg/kg, route intravenous; conditions: plasma; procedure, shortened: as §1
[7] = biological target: T1, Calpain-1 catalytic subunit (Homo sapiens, UniProt P07384); test: Inhibition of human erythrocyte mu calpain
T1 sequence (P07384 whole entry): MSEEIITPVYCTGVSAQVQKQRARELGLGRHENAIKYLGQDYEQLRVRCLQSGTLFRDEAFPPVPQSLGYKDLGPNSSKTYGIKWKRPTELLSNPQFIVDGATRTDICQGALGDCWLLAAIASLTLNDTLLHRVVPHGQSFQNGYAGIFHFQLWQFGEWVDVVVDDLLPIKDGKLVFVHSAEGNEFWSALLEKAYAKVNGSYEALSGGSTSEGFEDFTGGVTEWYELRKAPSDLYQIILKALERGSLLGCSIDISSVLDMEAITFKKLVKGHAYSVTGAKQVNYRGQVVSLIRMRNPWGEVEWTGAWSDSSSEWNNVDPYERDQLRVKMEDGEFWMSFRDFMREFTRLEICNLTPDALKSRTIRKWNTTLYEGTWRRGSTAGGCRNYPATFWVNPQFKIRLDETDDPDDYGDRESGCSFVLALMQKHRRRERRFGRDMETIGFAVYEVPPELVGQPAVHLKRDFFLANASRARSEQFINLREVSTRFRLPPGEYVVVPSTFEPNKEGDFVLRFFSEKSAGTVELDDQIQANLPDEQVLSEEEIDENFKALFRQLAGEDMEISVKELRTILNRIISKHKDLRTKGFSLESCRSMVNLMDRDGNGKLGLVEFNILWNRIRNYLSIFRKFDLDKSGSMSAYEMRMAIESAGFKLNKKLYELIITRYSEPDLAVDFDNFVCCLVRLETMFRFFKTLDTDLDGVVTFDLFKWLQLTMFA
Procedure, shortened: (§3)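 Casein substrate at 0.5 mg/mL in 50 mM Tris-HCl pH 7.4 with 20 mM dithiothreitol and 1.0 nmol enzyme. Inhibitors were added in DMSO. Reaction was started with 20 mM CaCl2; blank wells received 1 mM EDTA instead. Incubation ran 60 min at 30 °C. Percent inhibition came from OD differences. IC50 is the mean of two independent determinations.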

[8] = Metabolic stability in human hepatic S9 fraction after 0.5 hrs; type: ADME; conditions: liver S9 fraction, read-out: Stability
Procedure, shortened: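 Compound at 5 µM final (added in acetonitrile) was incubated with human hepatic S9 in 50 mM potassium phosphate pH 7.4. An NADPH-generating system was present (3 mM MgCl2, 1 mM NADP+, 5 mM glucose-6-phosphate, 1 U/mL G6PDH). Incubation ran 30 min at 37 °C and was quenched with acetonitrile. Residual parent was measured by LC-UV or LC-MS/MS, n = 1.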

Rattus norvegicus [9] = test: Neuroprotective activity in Sprague-Dawley rat ischemia-reperfusion model measured as cell density in retinal ganglion cell layer at 30 mg/kg, po relative to control; type: functional, organism-based; parameters: dose 30 mg/kg; procedure, shortened: as §2
[10] = Clearance in Sprague-Dawley rat at 3 mg/kg, iv; type: ADME, organism-based; parameters: dose 3 mg/kg, route intravenous; conditions: in vivo; procedure, shortened: as §1
[11] = biological target: T2, Calpain-2 catalytic subunit (Sus scrofa, UniProt P43367); test: Inhibition of porcein kidney m calpain; procedure, shortened: as §3
T2 sequence (P43367 whole entry): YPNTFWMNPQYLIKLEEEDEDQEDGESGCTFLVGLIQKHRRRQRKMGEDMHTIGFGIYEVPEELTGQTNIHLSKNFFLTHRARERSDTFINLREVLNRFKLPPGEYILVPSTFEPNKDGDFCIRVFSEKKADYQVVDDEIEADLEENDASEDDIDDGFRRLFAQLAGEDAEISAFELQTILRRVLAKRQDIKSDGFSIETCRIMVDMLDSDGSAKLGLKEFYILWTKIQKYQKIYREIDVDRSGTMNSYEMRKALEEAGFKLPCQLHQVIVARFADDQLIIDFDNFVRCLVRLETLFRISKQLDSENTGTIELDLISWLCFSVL

[12] = Tmax in Sprague-Dawley rat at 10 mg/kg, po; type: ADME, organism-based; parameters: dose 10 mg/kg, route oral; conditions: in vivo; procedure, shortened: as §1
[13] = Cmax in Sprague-Dawley rat at 10 mg/kg, po; type: ADME, organism-based; parameters: dose 10 mg/kg, route oral; conditions: in vivo; procedure, shortened: as §1
[14] = Aqueous solubility at pH 7 at 25 degreeC; type: physicochemical
Rattus norvegicus [15] = test: Neuroprotective activity in Sprague-Dawley rat ischemia-reperfusion model measured as cell density in retinal ganglion cell layer at 500 mg/kg, po; type: functional, organism-based; parameters: dose 500 mg/kg; procedure, shortened: as §2
[16] = Cmax in Sprague-Dawley rat at 500 mg/kg, po; type: ADME, organism-based; parameters: dose 500 mg/kg, route oral; conditions: in vivo; procedure, shortened: as §1
[17] = AUC (0-infinity) in Sprague-Dawley rat at 500 mg/kg, po; type: ADME, organism-based; parameters: time infinity, dose 500 mg/kg, route oral; conditions: plasma; procedure, shortened: as §1
[18] = Lipophilicity, log D of the compound; type: physicochemical; conditions: octanol/water
[19] = Tmax in Sprague-Dawley rat at 500 mg/kg, po; type: ADME, organism-based; parameters: dose 500 mg/kg, route oral; conditions: in vivo; procedure, shortened: as §1
[20] = Apparent permeability from apical to basolateral side of the Caco-2 cell; type: ADME, cell-based; conditions: human

Compound	half-life [2]	Vd [3]	bioavailability [5]	AUC(0-inf) [6]	IC50 [7]	remaining at 0.5 h [8]	clearance [10]	IC50 [11]	solubility [14]	other results
CC(C)C[C@H](NC(=S)Nc1ccccc1)C(=O)N[C@H]1CCOC1O (stereo partly specified)	114 min	2.3 L/kg	66%	2.6 µM·h	86 nM	100%	55 mL/min/kg	190 nM	–	AUC(0-inf) [1]: 5.7 µM·h; Activity (Rattus norvegicus [4]): 6.38; Activity (Rattus norvegicus [9]): inactive; Tmax [12]: 15 min; Cmax [13]: 5.6 µM
CCCCNC(=O)C(=O)[C@H](CC(C)C)NC(=O)[C@@H](NS(=O)(=O)c1ccc(F)cc1)C(C)C	–	–	–	–	–	25%	–	–	5.3 µg/mL (≈ 11.2 µM)	–
CC(C)C[C@@H](C=O)NC(=O)[C@@H](NS(=O)(=O)c1ccc(F)cc1)C(C)C	42 min	6.1 L/kg	18%	1.5 µM·h	–	3%	89 mL/min/kg	49 nM	100 µg/mL (≈ 268 µM)	Activity (Rattus norvegicus [15]): Active; Cmax [16]: 9.4 µM; AUC(0-inf) [17]: 45 µM·h; logD [18]: 1.7; Tmax [19]: 60 min; Papp A→B [20]: 2.6 ×10⁻⁶ cm/s
CC(C)C[C@@H](C#N)NC(=O)[C@@H](NS(=O)(=O)c1ccc(F)cc1)C(C)C	–	–	–	–	> 100000 nM	–	–	> 100000 nM	–	–
CC(C)[C@H](NS(=O)(=O)c1ccc(F)cc1)C(=O)N[C@H]1CCOC1O (stereo partly specified)	–	–	–	–	880 nM	79%	–	2600 nM	1500 µg/mL (≈ 4160 µM)	–
CC(C)C[C@@H](/C=N/NC(=O)CN(C)C)NC(=O)[C@@H](NS(=O)(=O)c1ccc(F)cc1)C(C)C	–	–	–	–	–	64%	–	–	–	–
